Assay results from different studies.
Each line is one published result; the experiments were not run side by side.
Observed: metabolic stability
Host: rat

SMILES	test system	conditions	measurement	result
CC(C)CC(=O)OC[C@H]1O[C@@](C#N)(c2ccc3c(N)ncnn23)[C@H](O)[C@@H]1O	hepatocytes	5 µM	hepatocyte CLint	> 318 µL/min/10⁶ cells
NCCOCC(=O)N1CCCC(C(=O)NCc2nc(-c3ccc(-c4ccc(F)cc4)cc3)cs2)C1 (centres unmarked)	liver microsomes		scaled CLint	< 7 mL/min/kg
O=c1[nH]c2ccccc2n1C1CCN(CCCC(c2ccc(F)cc2)c2ccc(F)cc2)CC1	liver microsomes	100 ng/mL	microsomal CLint	8.7 µL/min/mg
Cc1[nH]c(C)c(S(=O)(=O)Nc2ccc(S(=O)(=O)F)c(Cl)c2)c1C(=O)N1CCC(F)(F)C1	liver microsomes		microsomal CLint	63.7 µL/min/mg
C[C@]12CC[C@H]3[C@@H](CCC4=CC(=O)CC[C@@]43C)[C@@H]1CC[C@@H]2O	liver microsomes		microsomal CLint	893 µL/min/mg
Cc1[nH]c(C)c(S(=O)(=O)Nc2ccc(S(F)(F)(F)(F)F)cc2)c1C(=O)N1CCC(F)(F)C1	liver microsomes		microsomal CLint	39 µL/min/mg
C[C@]12CC[C@H]3[C@@H](CCC4=CC(=O)CC[C@@]43C)[C@@H]1CC[C@@H]2O	liver microsomes	1 µM, pH 7.4	scaled CLint	2500 mL/min/kg
O=C1CCC(N2Cc3c(ccc4c3OCC43CCN(Cc4ccccc4)CC3)C2=O)C(=O)N1 (centres unmarked)	liver microsomes	1 µM	scaled CLint	22 mL/min/kg
